{"source": "paper PMC9366314", "about": "(Acta Pharmaceutica Sinica. B, 2022)", "key": {"[1]": {"test": "Human liver microsome stability assay", "type": "in vitro ADME", "details": "liver microsomes, pH 7.4", "method_in_brief": "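Test compound (1 μmol/L) was preincubated for 5 min at 37 °C with human liver microsomes (0.5 mg/mL) in 100 mmol/L potassium phosphate, pH 7.4, with 5 mmol/L MgCl2. Reactions were started with 1 mmol/L NADPH. Aliquots were quenched with acetonitrile containing internal standard at 0, 5, 15, 30 and 45 min, centrifuged and analysed by LC–MS/MS for half-life and intrinsic clearance.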"}, "MP41 xenograft": {"tested_on": "MP41 xenograft", "test": "MP41 xenograft model", "type": "in vivo, nude BALB/c nu/nu mice", "details": "21 days", "method_in_brief": "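Nude BALB/c nu/nu mice (18–22 g, 6–8 weeks) bearing MP41 xenografts were randomised at n = 6/group. They received vehicle or test compound (5, 15 or 30 mg/kg/day) ip for 21 consecutive days. Body weight and tumour size were recorded every 2 days. Tumours were harvested on day 22 for weighing and H&E staining. Groups were compared by one-way ANOVA.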"}, "92.1 cells": {"tested_on": "92.1 cells", "test": "Clonogenic", "type": "cell-based", "details": "1 and 3 μmol/L; 9 days", "method_in_brief": "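92.1 cells were exposed to test compound for 9 days, and colonies were counted with a colony counter. Data are mean ± SEM, n = 3.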"}, "[2]": {"tested_on": "cleaved caspase-7, Bcl-2, and Mcl-1", "test": "Western blot of apoptosis related proteins in UM cells", "type": "cell-based", "method_in_brief": "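Cells or xenograft tumour tissue were lysed in RIPA buffer with protease and phosphatase inhibitors. Lysates were cleared at 15,000 rpm, 4 °C for 15 min, and protein was quantified by BCA. Proteins were separated on 8%–12% SDS-PAGE, transferred to PVDF and blocked with 5% BSA. After primary and secondary antibodies, bands were detected by enhanced chemiluminescence.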"}, "MP41 cells": {"tested_on": "MP41 cells", "test": "Cell cycle analysis by flow cytometry, MP41", "type": "cell-based", "details": "48 h", "method_in_brief": "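MP41 cells were seeded at 3 × 10^5 cells/well, left overnight, then exposed to test compound for 48 h. Cells were washed and fixed in 70% ethanol at 4 °C for 12 h. Staining with RNase (100 μg/mL) and PI (50 μg/mL) ran at 37 °C for 0.5 h. Phase distribution was read by flow cytometry. Data are mean ± SEM, n = 3.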"}}}
{"smiles": "CN1CCC[C@H]1CN1CCn2cc(-c3ccccc3)nc2[C@@H]1CC1CCCCC1", "note": "[GQ262]", "values": [{"measurement": "CLint scaled at 1 μmol/L", "setting": "[1]", "result": 30.2, "unit": "mL/min/kg"}, {"measurement": "half-life at 1 μmol/L", "setting": "[1]", "result": 57.5, "unit": "min"}, {"measurement": "Tumor growth inhibition (TGI)", "setting": "MP41 xenograft; 5 mg/kg/day ip", "result": 55.2, "unit": "%"}, {"measurement": "Tumor growth inhibition (TGI)", "setting": "MP41 xenograft; 15 mg/kg/day ip", "result": 82.8, "unit": "%"}, {"measurement": "Tumor growth inhibition (TGI)", "setting": "MP41 xenograft; 30 mg/kg/day ip", "result": 106.6, "unit": "%"}, {"measurement": "Body weight of the mice", "setting": "MP41 xenograft; 5, 15, 30 mg/kg/day ip", "result": "did not decline"}, {"measurement": "Side effects during and after the treatment (H&E staining)", "setting": "MP41 xenograft; 5, 15, 30 mg/kg/day ip", "result": "did not observe manifest side effects"}, {"measurement": "Colony formation of 92.1 cells", "setting": "92.1 cells", "result": "obviously blocked the colony formation"}, {"measurement": "Bcl-2 and Mcl-1 levels", "setting": "[2]", "result": "down-regulation"}, {"measurement": "Cleaved caspase-7 level", "setting": "[2]", "result": "up-regulation"}, {"measurement": "Cellular proportion in G0/G1 phase", "setting": "MP41 cells; 3 μmol/L", "result": 78.0, "unit": "%"}, {"measurement": "Cellular proportion in G0/G1 phase", "setting": "MP41 cells; 10 μmol/L", "result": 79.4, "unit": "%"}]}
